# Compound activity (PubChem)
# This is a sample that favours compounds with a hit; in the whole collection about 3.2% have one here.
# MEKK3 PB1 HTS = MEKK3-MEK5 PB1 interaction, increase or decrease; Q99759; binding response (% of control), % at 10 µM; 1.4% of 290,000 active; AID 1529; bead-based flow cytometry, Alexa488-MEK5 binding to MEKK3; actives lie on both sides; 0 = blocked by unlabeled MEK5, 100 = vehicle;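 active = binding response more than 3 SD above or below the average of its plate-row segment, actives on both sides; inconclusive = wells at one plate position flagged as instrument error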;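 also: Alexa488 bead fluorescence after subtracting the streptavidin-only scavenger bead signal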
# Apaf1 inhib = human Apaf-1 inhibition. AID 489030. inhibition, % at 20 µM. reconstituted apoptosome caspase-3 activity, DEVD-Rh110 fluorescence. O14727. 0.71% of 330,000 active; active = inhibition of at least 40% at 20 µM;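 also: plate controls were DMSO wells for no effect and DEVD-CHO caspase inhibitor wells for full effect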
#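 Material: cell-free apoptosome with Apaf-1, procaspase-3 and caspase-9; Buffer or medium: Hepes pH 7.5 with detergent and BSA; Reagent: cytochrome c trigger plus (Z-DEVD)2-Rh110 caspase-3 substrate; Times: compound with Apaf-1, dATP, procaspase-3 30 min, then 50 min reaction, room temperature; Technique: Rh110 fluorescence intensity.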
# MEKK2 WT-MEK5 = raises or lowers MEK5 binding to wildtype human MEKK2 PB1 domain; 1.1% of 290,000 active; Q9Y2U5; binding response (% of control), % at 10 µM; bead flow cytometry, Alexa488-MEK5 binding to MEKK2 WT; actives lie on both sides; in the data active = binding response below about 67% or above about 130%; inconclusive = no clear call, values can overlap the other calls; inactive = in between
# UBC13 inh = human UBC13 polyubiquitination inhibition; 0.47% of 330,000 active; inhibition, % at 20 µM; AID 485273; UBC13 polyubiquitin chain formation, TR-FRET; in the data active = inhibition above about 45%, passing the limit was not always enough; inconclusive = no clear call, values can overlap the other calls
# Target sequence (P61088 whole entry, looked up): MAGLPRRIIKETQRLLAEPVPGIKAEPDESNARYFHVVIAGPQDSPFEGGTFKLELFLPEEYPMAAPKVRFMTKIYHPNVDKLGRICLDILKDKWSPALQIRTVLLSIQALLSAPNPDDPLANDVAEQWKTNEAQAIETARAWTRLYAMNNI
# MEKK2 mut-MEK5 = signal of MEK5 binding to mutant human MEKK2 PB1 domain | bead flow cytometry, Alexa488-MEK5 binding to MEKK2 mutant | percent response, % at 10 µM | AID 1530 | 0.35% of 290,000 active; in the data active = percent response above about 24%, passing the limit was not always enough
# Pemphigus Ab inh = inhibitors of pemphigus antibody binding to human desmoglein-3. P32926. DSG3-coupled beads, scFv-anti-DSG3-GFP binding, flow cytometry; hits give low values. binding (percent of control), % at 10 µM. 0.48% of 310,000 active. AID 588358;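 active = binding more than 3 SD below its plate's average and above zero; inconclusive = below that plate limit but binding exactly zero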;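 also: hits lower antibody fragment binding to DSG3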
# MEKK2wt confirm = raises or lowers MEK5 binding to wildtype human MEKK2, retest | AID 1892 | bead flow cytometry, Alexa488-MEK5 binding to MEKK2 WT; actives lie on both sides | shares compounds with MEKK3 PB1 HTS | binding response (% of control), % at 10 µM | 2.4% of 5,900 active; in the data active = binding response below about 16% or above about 210%; inactive = in between
# MEKK2mut confirm = signal of MEK5 binding to mutant human MEKK2, retest; 2% of 5,900 active; bead flow cytometry, Alexa488-MEK5 binding to MEKK2 mutant; percent response, % at 10 µM; shares compounds with MEKK3 PB1 HTS; in the data active = percent response mostly above about 71%, no sharp cut-off; inactive = mostly below about 38%;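 also: higher means compound restores mutant binding toward wildtype level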
# MEKK3-MEK5 inh = confirmation of inhibitors of MEK5 binding to human MEKK3; shares compounds with MEKK3 PB1 HTS; bead flow cytometry, Alexa488-MEK5 binding to MEKK3; hits give low values; binding response (% of control), % at 10 µM; 1.8% of 5,900 active; AID 1894;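 active = binding response below 72% of control, or above a set upper limit, though filed actives all read lower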;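 also: 100% = DMSO only wells and 0% = binding blocked by excess unlabeled MEK5; lower values mean stronger disruption of MEK5 binding to MEKK3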
# Numbers without * were called inactive; ? = inconclusive; · = no result shown; [ ] = another dose, or the depositor's remark.
SMILES,MEKK3 PB1 HTS,Apaf1 inhib,MEKK2 WT-MEK5,UBC13 inh,MEKK2 mut-MEK5,Pemphigus Ab inh,MEKK2wt confirm,MEKK2mut confirm,MEKK3-MEK5 inh
Cn1cnnc1Sc1ccc(C(=O)OCC(=O)Nc2ccccc2)cc1[N+](=O)[O-],102,3,100,-3,3,102,·,·,·
CCC(C)(C(=O)NC1CCCC1)N(C(C)=O)c1ccc(C)cc1 (stereo not drawn),2.0*[inhibitor],4,2.0*[inhibitor],11,-18,·,127,10,103
O=C1C[C@@H]2c3c(cccc3CN1Cc1ccccc1Br)C[C@@H](O)[C@H]2O,·,·,·,·,·,103,·,·,·
Cc1cc(C)cc(N(C(=O)C2CCCC2)C2C=CS(=O)(=O)C2)c1 (stereo not drawn),76*[inhibitor],-14,78,6,-13,98,105,7,106
CS(=O)(=O)N(CC(=O)N1CCCCC1)c1ccc(Cl)c(C(F)(F)F)c1,97,-6,71*[inhibitor],2,2,105,98,0,101
COc1ccccc1OCCCOc1c(Cl)cc(C)cc1Cl,134*,9,108,18,0,100,107,1,105
O=C(Nc1ccccc1)OCCc1ccccn1,·,·,·,·,·,119,·,·,·
Cc1ccccc1-n1ncc(C(C)NS(=O)(=O)c2sccc2C)c1C (stereo not drawn),110,6,111,-7,5,101,·,·,·
Cc1ccc(NC(=O)CN(C)C(=O)c2cccc(S(=O)(=O)NCc3ccco3)c2)cc1,·,-7,·,-2,·,102,·,·,·
CCNC(=S)NCc1ccc(F)cc1,134*,6,109,-1,-1,105,102,-2,98
Oc1ccc(Cl)cc1C=NCCc1ccccc1,129*,-7,100,-1,0,98,101,-2,96
Cc1ccc2c(CC(=O)NC3CCCc4ccccc43)coc2c1 (stereo not drawn),147*,8,109,6,0,115,107,8,102
Cc1cc(C)cc(-c2nnc(SCC(=O)NCc3cccs3)o2)c1,1.0*[inhibitor],-2,-2.0*[inhibitor],10,-20,94,113,6,102
CCc1ccc(CNC(=O)C2CCCN(c3nn4c(=O)cc(C)nc4s3)C2)cc1 (stereo not drawn),103,-2,104,4,7,105,·,·,·
COc1ccccc1CCc1nnc(CCC(=O)NC(C)Cn2nc(C)cc2C)o1 (stereo not drawn),37*[inhibitor],-1,50,-2,-18,96,104,4,107
Cc1nc2ccccc2c(=O)n1/N=C/c1ccc(O)cc1O,100,11,100,-2,0,76,·,·,·
CCOCCCN1CN(Cc2ccccc2)CNC1=S,128*,4,104,1,0,122,106,4,100
CC(=O)/C(=N\Nc1cccc(Cl)c1)Sc1cccc2cccnc12,88,18,89,5,-3,95,·,·,·
C=CC[C@H](CC(=O)N[C@H](CO)Cc1ccccc1)C(=O)N[C@@H](COC(=O)[C@H](CC=C)CC(=O)OC(C)(C)C)Cc1c[nH]c2ccccc12,·,19,·,27,·,102,·,·,·
O=C(COc1ccc(C(=O)Nc2ccc(Cl)cc2)cc1)NCc1ccccc1,155*,5,109,-3,1,112,98,3,102
Oc1ccc(O)c(-c2cnns2)c1,132*,·,105,·,0,·,111,6,107
